Test results reported in ChEMBL document CHEMBL1156362, “Antimalarial (+)-trans-hexahydrodibenzopyran derivatives from Machaerium multiflorum” (J Nat Prod, 2001).
In brackets after ≈: the same amount, converted by molar mass.

Tests used:
Cryptococcus neoformans = test: […] activity against Cryptococcus neoformans ATCC 90113 after 48 hrs by microplate assay; format: functional, organism-based
In short: (§1)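 IC50 values were read from a modified 96-well microplate growth-inhibition assay against ATCC strains: C. neoformans 90113, S. aureus 6535 and methicillin-resistant S. aureus 33591. Positive controls were amphotericin B and tetracycline, and DMSO served as the negative control.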

Staphylococcus aureus [1] = test: Antibacterial activity against Staphylococcus aureus ATCC 6535 after 48 hrs by microplate assay; format: functional, organism-based; in short: as §1
Staphylococcus aureus [2] = test: Antibacterial activity against methicillin-resistant Staphylococcus aureus ATCC 33591 after 48 hrs by microplate assay; format: functional, organism-based; in short: as §1
[3] = Selectivity index, ratio of IC50 for african green monkey (Cercopithecus aethiops) Vero cells to IC50 for chloroquine-resistant Plasmodium falciparum W2; format: toxicity, cell-based; settings: read-out: Ratio IC50
[4] = Selectivity index, ratio of IC50 for african green monkey (Cercopithecus aethiops) Vero cells to IC50 for chloroquine-sensitive Plasmodium falciparum D6; format: toxicity, cell-based; settings: read-out: Ratio IC50
Plasmodium falciparum [5] = test: Antimalarial activity against chloroquine-sensitive Plasmodium falciparum D6 by LDH reporter assay; format: functional, organism-based
Plasmodium falciparum [6] = test: Antimalarial activity against chloroquine-resistant Plasmodium falciparum W2 by LDH reporter assay; format: functional, organism-based
[7] = target: Cannabinoid receptor 1 (Homo sapiens) (UniProt P21554); test: Displacement of [3H]CP-55940 from human recombinant CB1 receptor expressed in HEK293 cells at 0.1 uM; format: cell-based
Chain of Cannabinoid receptor 1 (Homo sapiens) (P21554 whole entry): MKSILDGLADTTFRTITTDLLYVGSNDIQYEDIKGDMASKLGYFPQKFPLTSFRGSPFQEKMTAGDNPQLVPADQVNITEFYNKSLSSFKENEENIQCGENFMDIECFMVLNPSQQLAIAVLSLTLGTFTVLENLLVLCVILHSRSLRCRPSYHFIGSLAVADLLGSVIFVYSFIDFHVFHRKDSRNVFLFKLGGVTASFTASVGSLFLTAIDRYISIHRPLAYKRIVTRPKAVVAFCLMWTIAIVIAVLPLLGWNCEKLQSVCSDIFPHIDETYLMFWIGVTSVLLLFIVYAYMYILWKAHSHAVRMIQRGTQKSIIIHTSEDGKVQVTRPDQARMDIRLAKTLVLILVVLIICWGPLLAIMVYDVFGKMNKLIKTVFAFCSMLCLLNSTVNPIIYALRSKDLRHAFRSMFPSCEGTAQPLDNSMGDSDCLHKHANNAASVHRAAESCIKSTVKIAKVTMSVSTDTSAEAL
In short: (§2)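 Radioligand binding assay for the CB1 site, using human recombinant HEK-293 cells as the receptor source. Compounds were screened in a primary assay at 1 and 0.1 µM and expressed as % affinity. A response above 50% of maximum stimulation or inhibition counted as significant. WIN-55,212-2 was the reference, with DMSO as placebo.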

[8] = target: Cannabinoid receptor 1 (Homo sapiens) (UniProt P21554); test: Displacement of [3H]CP-55940 from human recombinant CB1 receptor expressed in HEK293 cells at 1 uM; format: cell-based; in short: as §2
[9] = Cryptococcus neoformans, ATCC 90113, 48 h, read-out: IC50
[10] = Staphylococcus aureus, ATCC 6535, 48 h, read-out: IC50
[11] = Staphylococcus aureus, ATCC 33591, 48 h, read-out: IC50

SMILES	IC50 (Cryptococcus neoformans; [9])	IC50 (Staphylococcus aureus [1])	IC50 (Staphylococcus aureus [2])	IC50 (Staphylococcus aureus [1]; [10])	IC50 (Staphylococcus aureus [2]; [11])	selectivity ratio [3]	selectivity ratio [4]	IC50 (Plasmodium falciparum [5])	IC50 (Cryptococcus neoformans)	IC50 (Plasmodium falciparum [6])	Activity [7]	Activity [8]
C[C@@H]1[C@H](O)[C@@H](C)/C=C/C=C/C=C/C=C/C=C/C=C/C=C/[C@H](O[C@@H]2O[C@H](C)[C@@H](O)[C@H](N)[C@@H]2O)C[C@@H]2O[C@](O)(C[C@@H](O)C[C@@H](O)[C@H](O)CC[C@@H](O)C[C@@H](O)CC(=O)O[C@H]1C)C[C@H](O)[C@H]2C(=O)O [AMPHOTERICIN B]	0.375 µg/mL (≈ 0.406 µM)	Not Active	Not Active									
CN(C)[C@@H]1C(O)=C(C(N)=O)C(=O)[C@@]2(O)C(O)=C3C(=O)c4c(O)cccc4[C@@](C)(O)[C@H]3C[C@@H]12 [TETRACYCLINE]				0.15 µg/mL (≈ 0.338 µM)	0.15 µg/mL (≈ 0.338 µM)							
C[C@@H]1CC[C@H]2[C@@H](C)C(=O)O[C@@H]3O[C@@]4(C)CC[C@@H]1[C@]32OO4 [ARTEMISININ]						> 1080	> 952					
C[C@H]1CC[C@H]2[C@H](C1)c1c(O)cc(-c3cc4ccccc4o3)cc1OC2(C)C [MACHAERIOL B]				5 µg/mL (≈ 13.8 µM)	4.5 µg/mL (≈ 12.4 µM)	> 40	> 6.6	0.72 µg/mL (≈ 1.99 µM)	Not Active	0.12 µg/mL (≈ 0.331 µM)	3%	-3%
C[C@H]1CC[C@H]2[C@H](C1)c1c(O)cc(/C=C/c3ccccc3)cc1OC2(C)C [MACHAERIOL A]	50 µg/mL (≈ 143 µM)			15 µg/mL (≈ 43 µM)	10 µg/mL (≈ 28.7 µM)	> 7.9	> 3.2	1.5 µg/mL (≈ 4.3 µM)		0.6 µg/mL (≈ 1.72 µM)	10%	7%
